The source of these data is ChEMBL document CHEMBL4177542, “A New Combination of a Pleuromutilin Derivative and Doxycycline for Treatment of Multidrug-Resistant Acinetobacter baumannii” (J Med Chem, 2017).

For data set [1], the system named is Acinetobacter baumannii. Put plainly: Synergistic bactericidal activity against Acinetobacter baumannii ATCC 19606 at 60:1 compound to doxycycline ratio after 48 hrs by resazurin dye based microdilution broth checkerboard method. Particulars: ATCC 19606 = CIP 70.34 = JCM 6841, 48 h, read-out: MBC99.9. Type of data set: functional. In outline:
(§1)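 Checkerboard broth microdilution of drug pairs in tryptic soy broth on mid-log cultures (OD 0.5), 48 h at 37 °C. Growth read by resazurin (pink growth, blue no growth). MBC is blue retained over 4 h, CFU plating where needed. ΣFIC = C_A/MIC_A + C_B/MIC_B, taken at the growth/no-growth interface wells; ΣFIC <0.5 counts as synergy.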
In general terms: Alamar Blue is a resazurin reagent that responds to reducing activity.

The test system of data set [2] is Acinetobacter baumannii. Briefly: Synergistic antibacterial activity against Acinetobacter baumannii ATCC 19606 at 35:1 compound to doxycycline ratio after 48 hrs by resazurin dye based microdilution broth checkerboard method. Type of data set: functional. The note with it: ATCC 19606 = CIP 70.34 = JCM 6841, 48 h. In outline: (§2)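 Microdilution broth checkerboard of the compound combined with doxycycline, using the resazurin broth method (48 h, 37 °C, blue = no growth). ΣFIC = C_A/MIC_A + C_B/MIC_B, taken at the growth–no growth interface wells; ΣFIC below 0.5 is scored as synergy. MBC for the fixed-ratio combinations read as the 4 h resazurin endpoint.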

The subject of data set [3] is Acinetobacter baumannii. Briefly: Synergistic bactericidal activity against Acinetobacter baumannii ATCC 19606 at 35:1 compound to doxycycline ratio after 48 hrs by resazurin dye based microdilution broth checkerboard method. Type of data set: functional. Particulars: ATCC 19606 = CIP 70.34 = JCM 6841, 48 h, read-out: MBC99.9. The method in brief:
as §1

In data set [4] the test system is Acinetobacter baumannii. Put plainly: Synergistic bactericidal activity against Acinetobacter baumannii ATCC 19606 at 2:1 compound to doxycycline ratio after 48 hrs by resazurin dye based microdilution broth checkerboard method. The note with it: ATCC 19606 = CIP 70.34 = JCM 6841, 48 h, read-out: MBC99.9. Type of data set: functional. The method in brief:
as §1

The test system of data set [5] is Acinetobacter baumannii. Put plainly: Synergistic antibacterial activity against multidrug-resistant Acinetobacter baumannii ATCC […] at 60:1 compound to doxycycline ratio after 48 hrs by resazurin dye based microdilution broth checkerboard method. Type of data set: functional. The note with it: ATCC BAA 18002, 48 h. The method in brief: as §2
The subject of data set [6] is Acinetobacter baumannii. Briefly: Synergistic bactericidal activity against multidrug-resistant Acinetobacter baumannii ATCC […] at 60:1 compound to doxycycline ratio […] by resazurin dye based microdilution broth checkerboard method. Type of data set: functional. The note with it: read-out: MBC99.9.
Data set [7] relates to Klebsiella pneumoniae. Put plainly: Synergistic bactericidal activity against Klebsiella pneumoniae ATCC 8047 at 60:1 compound to doxycycline ratio after 48 hrs by resazurin dye based microdilution broth checkerboard method. Particulars: ATCC 8047, 48 h, read-out: MBC99.9. Type of data set: functional. The method in brief: as §1
Data set [8] relates to Escherichia coli. Briefly: Synergistic antibacterial activity against Escherichia coli ATCC 10798 at 60:1 compound to doxycycline ratio after 48 hrs by resazurin dye based microdilution broth checkerboard method. Type of data set: functional. Particulars: ATCC 10798, 48 h. The method in brief:
as §1

The subject of data set [9] is Escherichia coli. Briefly: Synergistic bactericidal activity against Escherichia coli ATCC 10798 at 60:1 compound to doxycycline ratio after 48 hrs by resazurin dye based microdilution broth checkerboard method. Type of data set: functional. The note with it: ATCC 10798, 48 h, read-out: MBC99.9. The method in brief: as §1
In data set [10] the test system is Escherichia coli. Put plainly: Synergistic antibacterial activity against Escherichia coli ATCC 10798 at 2:1 compound to doxycycline ratio after 48 hrs by resazurin dye based microdilution broth checkerboard method. The note with it: ATCC 10798, 48 h. Type of data set: functional. In outline: as §1
In data set [11] the test system is Pseudomonas aeruginosa. Briefly: Synergistic antibacterial activity against Pseudomonas aeruginosa ATCC 27853 at 60:1 compound to doxycycline ratio after 48 hrs by resazurin dye based microdilution broth checkerboard method. Particulars: ATCC 27853, 48 h. Type of data set: functional. The method in brief:
as §1

The subject of data set [12] is Pseudomonas aeruginosa. Briefly: Growth inhibition of Pseudomonas aeruginosa ATCC 27853 at 2:1 compound to doxycycline ratio after 48 hrs by resazurin dye based microdilution method. Type of data set: functional. The note with it: ATCC 27853, 48 h. The method in brief:
as §1

The test system of data set [13] is Pseudomonas aeruginosa. Briefly: Growth inhibition of Pseudomonas aeruginosa ATCC 27853 after 48 hrs by resazurin dye based microdilution method. Type of data set: functional. The note with it: ATCC 27853, 48 h. The method in brief: (§3)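 Broth microdilution in tryptic soy broth. Mid-log cultures (OD600 0.5) treated with serial dilutions from a DMSO stock (1 mg per 100 μL) for 48 h at 37 °C. Resazurin (stock 0.02%) then added for 1 h at 37 °C. MIC is the lowest concentration staying blue; MBC is blue retained over 4 h (99.9% kill), with CFU plating when needed.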

For data set [14], the system named is Staphylococcus aureus. Put plainly: Synergistic bactericidal activity against Staphylococcus aureus ATCC 25923 at 2:1 compound to doxycycline ratio after 48 hrs by resazurin dye based microdilution broth checkerboard method. Particulars: ATCC 25923, 48 h, read-out: MBC99.9. Type of data set: functional. The method in brief:
as §1

Data set [15] relates to Staphylococcus aureus. Briefly: Growth inhibition of Staphylococcus aureus ATCC 25923 after 48 hrs by resazurin dye based microdilution method. Type of data set: functional. Particulars: ATCC 25923, 48 h. The method in brief:
as §3

Data set [16] relates to Staphylococcus aureus. Put plainly: Bactericidal activity against Staphylococcus aureus ATCC 25923 after 48 hrs by resazurin dye based microdilution method. Particulars: ATCC 25923, 48 h, read-out: MBC99.9. Type of data set: functional. The method in brief:
as §3

Data set [17] relates to Acinetobacter baumannii. Put plainly: Potentiation of doxycycline-induced antimicrobial activity against Acinetobacter baumannii ATCC 19606 at 0.40 ug/ml in presence of 0.025 ug/ml doxycycline by microdilution broth checkerboard method. Type of data set: functional, ATCC 19606 = CIP 70.34 = JCM 6841. The method in brief:
(§4)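 A. baumannii ATCC 19606 in a broth microdilution checkerboard with doxycycline, 96 concentration combinations. ΣFIC = C_A/MIC_A + C_B/MIC_B, taken for wells at the growth/no-growth interface; ΣFIC <0.5 counts as synergy.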
(In general: In broth dilution the organism is exposed to a series of concentrations in liquid medium.)

In data set [18] the test system is Acinetobacter baumannii. Briefly: Potentiation of doxycycline-induced antimicrobial activity against Acinetobacter baumannii ATCC 19606 at 0.78 ug/ml in presence of 0.025 ug/ml doxycycline by microdilution broth checkerboard method. Type of data set: functional, ATCC 19606 = CIP 70.34 = JCM 6841. In outline:
as §4

For data set [19], the system named is Acinetobacter baumannii. Put plainly: Potentiation of doxycycline-induced antimicrobial activity against Acinetobacter baumannii ATCC 19606 at 0.20 ug/ml in presence of 0.05 ug/ml doxycycline by microdilution broth checkerboard method. Type of data set: functional, ATCC 19606 = CIP 70.34 = JCM 6841. The method in brief: as §4
In data set [20] the test system is Vero. Put plainly: Cytotoxicity against African green monkey Vero cells after 72 hrs by MTT assay. Type of data set: cell-based, Chlorocebus sabaeus. Particulars: Chlorocebus sabaeus, Vero, 72 h; read-out: IC50. The method in brief: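 Vero (ATCC CCL-81) cells in Eagle's MEM with 10% FBS and penicillin-streptomycin, in 96-well plates. Serial dilutions from 0.78 to 200 μg/mL. Tunicamycin, colistin or tobramycin as controls on each plate. Viability by MTT, giving IC50.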
Background: Tetrazolium assays rely on reduction of a dye to a coloured formazan, in cell work by metabolically active cells.

A short description of data set [21]: Safety index, ratio of compound IC50 to valnemulin IC50 for African green monkey Vero cells. Type of data set: ADME, cell-based. Particulars: chlorocebus sabaeus, read-out: Ratio IC50.
Data set [22] relates to Acinetobacter baumannii. Put plainly: Synergistic antibacterial activity against Acinetobacter baumannii ATCC 19606 infected in C57BL/6 mouse assessed as survival rate at compound to doxycycline ratio of 35:1 at 2 mg/kg, ip administered as single dose measured for 5 days (reference value: <20%). The note with it: ATCC 19606 = CIP 70.34 = JCM 6841, ip, 120 h. Type of data set: functional. The method in brief:
(§5)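 C57BL/6 mice (n = 5 per group; 4 untreated controls) infected intraperitoneally with A. baumannii ATCC19606 grown at 37 °C and collected by centrifugation, at a dose giving 75% death. Single intraperitoneal dose (2 to 60 mg/kg) given 1 h after infection. Mice monitored for 5 days, with death as the end point; survival rate recorded.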

The test system of data set [23] is Acinetobacter baumannii. Put plainly: Antibacterial activity against Acinetobacter baumannii ATCC 19606 infected in C57BL/6 mouse assessed as survival rate at 20 mg/kg, ip administered as single dose measured for 5 days (reference value: <20%). Type of data set: functional. Particulars: ATCC 19606 = CIP 70.34 = JCM 6841, ip, 120 h. In outline: as §5
The test system of data set [24] is Acinetobacter baumannii. Briefly: Synergistic antibacterial activity against Acinetobacter baumannii ATCC 19606 infected in C57BL/6 mouse assessed as increase in survival rate at compound to doxycycline ratio of 35:1 administered ip as single dose measured for 5 days. Type of data set: functional. The note with it: ATCC 19606 = CIP 70.34 = JCM 6841, ip, 120 h. In outline:
as §5

In brackets after ≈: the same amount, converted by molar mass. A value given as a limit tells only on which side of the number the result lay.

With `C=C[C@]1(C)C[C@@H](OC(=O)CSC(C)(C)CNC(=O)[C@H](N)C(C)C)[C@]2(C)[C@H](C)CC[C@]3(CC[C@@H](O)[C@H]32)[C@@H](C)[C@@H]1O`, the MBC in data set [1] worked out at 2 µg/mL; in data set [3] it was 2 µg/mL; in [4], 2 µg/mL; in data set [6], 6.25 µg/mL; in data set [7], 3.25 µg/mL; in [9], 1.56 µg/mL. Further, the MBC in [14] was found to be 25 µg/mL; in [16] it was 25 µg/mL (≈ 44.1 µM). The MIC in data set [2] was 0.4 µg/mL; in data set [5] it was 1.56 µg/mL; in [8], 0.25 µg/mL; in data set [10] it was 0.25 µg/mL; in [11] it was 12.5 µg/mL; in data set [12], 6.25 µg/mL. Further, the results for the MIC in [13] and in data set [15] were over 25 µg/mL and 12.5 µg/mL (≈ 22.1 µM), respectively. For the same compound, the “fractional inhibitory concentration index (FICI)” value in [17] is on record as 0.19; in [18], 0.25 - 0.37; in [19], 0.28. In addition, the IC50 in data set [20] was 45.3 µg/mL (≈ 79.9 µM). In data set [21], the selectivity ratio is 2.85. Further, the survival at 2 mg/kg in data set [22] stood at 60%. For the same compound, the survival at 20 mg/kg in [23] is 100%. Further, in [24], the ED50 was under 2 mg/kg.

Usually MIC stands for the least concentration at which growth counts as inhibited. For orientation: IC50 means the concentration that gives 50% inhibition. The ED50 is the midpoint of the dose-response relation.
